Screening results: PubChem, The Scripps Research Institute Molecular Screening Center
OX1R antag-1: blocks the human orexin 1 receptor; O43613; OX1R-expressing cells, FRET antagonist read-out; inhibition, % at 6.6 µM; 1.8% of 330,000 active; in the data active = inhibition mostly above about 38%, no sharp cut-off; inactive = mostly below about 40%;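 also: 0% = agonist challenge alone and 100% = reference antagonist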
CHO parental Ca: signal in parental CHO cells, OX1R antagonist counter-screen; AID 463079; parental CHO-K1, ATP-induced calcium, Fluo-8 fluorescence; inhibition, % at 5.6 µM; 0.63% of 330,000 active;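 active = inhibition above that plate's mean sample inhibition plus 3 SD, cut at about 26% in these data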;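 also: 0% = ATP-challenged DMSO wells and 100% = DMSO wells without ATP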
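Measured by: calcium-sensitive Fluo-8 fluorescence / Test system: CHO parental line / Controls: ATP-challenged DMSO wells low, unchallenged DMSO wells high / Measure: % inhibition / Compound: single nominal dose of 5.6 µM per compound / Replicates: single well per compound, no replicates / Reagent: ATP as calcium-mobilizing challenge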
TAAR1 antagonist: human TAAR1 antagonism; 1.5% of 360,000 active; inhibition, % at 3 µM; CHO RD-HGA16 TAAR1, Fluo-8 calcium fluorescence, antagonist; AID 624466; Q96RJ0;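 active = inhibition above a per-plate cutoff, the mean inhibition of test compounds on that plate plus 3 SD, cut at about 49% in these data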;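 also: 0% = DMSO plus EC80 beta-PEA response and 100% = DMSO alone without agonist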
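Assay system: RD-HGA16 CHO cells with stable hTAAR1 and Gα16 / Reagent: EC80 β-phenethylamine stimulus / Doses: 3 µM, single point / Timing: dye loading 75 min at 37 °C, then 30 min room temperature / Measured by: Fluo-8 intracellular calcium dye fluorescence, real-time kinetic reads / Controls: vehicle wells and EC80 agonist wells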
OX1R antag-2: blocks the human orexin 1 receptor. O43613. CHO/OX1R cells, Fluo-8 calcium fluorescence, orexin A. inhibition, % at 5 µM. 0.43% of 330,000 active. AID 434989;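 active = inhibition above its plate's threshold, mean inhibition of all tested compounds on the plate plus 3 SD, cut at about 37% in these data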;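 also: 0% = orexin A challenge wells and 100% = SB-334867-A antagonist wells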
GalR3 antagonist: human GalR3 antagonism | 0.44% of 360,000 active | HEK293 GalR3-CNG cAMP membrane potential fluorescence; galR3 body fused to GalR1 C-terminus | inhibition, % at 3 µM | O60755;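 active = inhibition above the screen-wide average plus 3 SD, cut at about 13% in these data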;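 also: forskolin and galanin both at EC90 stimulate the cells; cAMP rise reported by CNG channel membrane potential dye signal; 0% = forskolin plus galanin with DMSO and 100% = forskolin alone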
Target sequence (O60755 1-299 limits assumed): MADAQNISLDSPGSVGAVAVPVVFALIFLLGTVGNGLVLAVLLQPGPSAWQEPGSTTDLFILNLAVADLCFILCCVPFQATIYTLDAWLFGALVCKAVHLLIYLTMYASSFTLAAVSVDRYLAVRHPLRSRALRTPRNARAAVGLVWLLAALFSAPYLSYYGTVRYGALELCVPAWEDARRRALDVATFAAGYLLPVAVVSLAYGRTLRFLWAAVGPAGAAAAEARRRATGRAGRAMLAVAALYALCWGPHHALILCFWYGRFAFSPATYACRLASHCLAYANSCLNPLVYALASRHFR
TAAR1 ag: human TAAR1 agonism | CHO RD-HGA16 TAAR1, Fluo-8 calcium fluorescence; vehicle wells 0%, saturating PEA agonist 100% | activation, % at 3 µM | 0.99% of 360,000 active | AID 624467;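 active = activation above the mean activation of all test compounds in the run plus 3 SD, cut at about 38% in these data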
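Repeats: no replicates (n 1) | Material: CHO-derived RD-HGA16 cells with stable Gα16 and human TAAR1 | Technique: Kinetic Fluo-8 calcium fluorescence | Schedule: 17-24 h seeding, 75 min 37 °C dye, 30 min RT | Evaluation: % activation from peak over basal fluorescence ratio, DMSO-to-PEA scaled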
Numbers without * were called inactive; . = not tested or not shown. Shown are actives, neighbours in structure and some others; about 4.3% of the full set was active somewhere.

SMILES	OX1R antag-1	CHO parental Ca	TAAR1 antagonist	OX1R antag-2	GalR3 antagonist	TAAR1 ag
Cn1nc(C(C)(C)C)cc1NC(=O)C1(C)CCN1C(=O)Cc1ccc(-c2ccccc2)cc1 (stereo not drawn)	.	.	18.0	.	-4.4	0.9
Nc1nc(N)c(N=O)c(OCC2CCCCC2)n1	39.6*	-21.0	-21.9	-22.0	.	12.6
CCOC(=O)C1(C)CCCCCN1C(=O)c1snnc1C (stereo not drawn)	.	.	-6.8	.	-4.6	1.3
COc1ccc(NS(=O)(=O)c2ccc(C(=O)NCC3(N4CCOCC4)CCCCC3)cc2)cc1	3.1	-17.8	10.8	8.1	-3.0	57.4*
Cc1ccc2c(c1C)-c1c(ccc(C)c1C)C(=O)C2=O	.	.	61.6*	.	0.8	2.4
CCOc1ccc(OCCC(=O)N2CCN(S(=O)(=O)c3ccc(OCC)cc3)CC2)cc1	-9.5	-13.8	-6.9	-17.5	-3.4	2.0
COC(=O)c1ccc(OC(=O)CS(=O)c2ccccc2[N+](=O)[O-])cc1 (stereo not drawn)	62.7*	-11.5	-10.4	-15.4	-7.5	9.3
COc1cc(OC)c2cc(C(=O)N/N=C/c3ccccc3O)[nH]c2c1	61.8*	-9.1	-3.7	10.7	-8.9	8.5
CSc1cccc(NC(=S)N(Cc2ccc(C)cc2)Cc2cccnc2)c1	31.4	46.1*	33.6	14.4	-6.0	0.1
CCCCC(CC)C(=O)Nc1ncc([N+](=O)[O-])s1 (stereo not drawn)	36.4	38.2*	-25.6	24.7	-4.0	11.5
O=c1c2ccccc2oc2ccc(C#CC3(O)CCCCC3)cc12	40.3	-24.0	40.1	-16.6	-8.6	15.9
Cc1nc(SCc2nc3ccc(Cl)cc3[nH]2)c2oc3ccccc3c2n1	28.4	-14.4	13.3	0.8	8.5	8.8
CC1Sc2ccc(S(=O)(=O)CCC(=O)N3CCN(c4ccccc4F)CC3)cc2NC1=O (stereo not drawn)	9.1	-21.0	17.1	-34.4	-8.0	12.4
Cc1cc2oc(=O)cc(CN(C)Cc3ccccc3)c2cc1C(C)C	-0.4	30.7*	25.3	12.1	-7.8	7.5
CC(=O)c1ccc(Nc2nc(C(N)Cc3ccc(Cl)cc3)cs2)cc1 (stereo not drawn)	.	.	6.9	.	-6.3	49.7*
Cc1ccccc1N=C1SC(CC(=O)Nc2ccc3ccccc3c2)C(=O)N1Cc1ccccn1 (stereo not drawn)	15.8	3.7	50.6*	19.0	-1.8	9.8
C[C@H](CO)NC(=O)c1nc[nH]c1C(=O)N[C@H](C)c1ccccc1	.	.	-4.7	.	-5.4	1.3
Cn1c(N)nc(N)c(NC=O)c1=O	.	.	-19.0	.	-5.8	3.0
COC(=O)c1ccc(CNC(=O)c2ccc(S(=O)(=O)N(C)c3ccccc3OC)cc2)cc1	10.6	3.9	57.0*	20.5	-5.6	21.0
C/C(CCCO)=N/Nc1ccc([N+](=O)[O-])cc1[N+](=O)[O-]	43.9*	4.1	16.0	15.2	-4.0	5.5
O=c1[nH]c(=O)c2nnc(N/N=C\c3ccc(O)cc3)nc2[nH]1	62.1*	-8.4	-14.9	-14.2	-5.3	9.3
C[C@H](NC(=O)c1nc[nH]c1C(=O)NCCCCCNC(=O)OC(C)(C)C)C(=O)OCc1ccccc1	14.7	34.4	76.3*	44.6	-4.3	13.8
O=c1c2cc([N+](=O)[O-])ccc2nc2n1CCCC2	68.8*	6.7	-7.5	-16.5	-9.5	-0.9
CC1=CC(C)(C)Nc2ccc(OC(=O)c3ccco3)cc21	50.6*	-11.0	-18.3	2.5	-1.7	1.4
O=C1NC[C@H](CCCCN2C[C@H](Cc3ccccc3)N(CCC3CCCCC3)C(=O)C2=O)N(CCc2ccc(O)cc2)C1=O	.	.	-31.3	.	-3.3	8.7
O=C(Nc1cccc(C(F)(F)F)c1)C1CC(=O)N(CCc2ccccc2)C1 (stereo not drawn)	6.6	-13.1	-19.0	-29.3	-2.8	4.6
COC(=O)[C@]12C[C@H](CC(=O)N3CCC(c4ccccc4)CC3)C(=O)N(Cc3ccccc3)C1=C[C@H](C(C)(C)C)O[C@@H]2C	.	.	-24.4	.	-0.8	-0.2
